Screening data deposited in PubChem by The Scripps Research Institute Molecular Screening Center.
Compounds with a hit are over-represented: about 1.3% of the library has one in this group of screens.
PP1 inh: PP1-alpha (human) inhibition in PP5 counter-screen; actives 0.9% (n = 320,000); P62136; AID 2235; purified PP1alpha, OMFP fluorescence; inhibition, % at 6.7 µM;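 active = inhibition above the mean inhibition of all tested compounds plus 3 SD, computed separately for each screening campaign, cut at about 15% in these data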
NR2E3 ag-1: human photoreceptor-specific nuclear receptor agonism | Q9Y5X4 | CHO-S Gal4-NCOR/VP16-NR2E3 two-hybrid, luciferase | inhibition of corepressor binding, % at 3.98 µM | actives 0.35% (n = 360,000);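 active = inhibition above the mean of all tested compounds plus 3 SD, cut at about 70% in these data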;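 also: higher means lower luciferase signal from less NR2E3 corepressor binding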
Target sequence (Q9Y5X4 whole entry, looked up, the tested form may be a part): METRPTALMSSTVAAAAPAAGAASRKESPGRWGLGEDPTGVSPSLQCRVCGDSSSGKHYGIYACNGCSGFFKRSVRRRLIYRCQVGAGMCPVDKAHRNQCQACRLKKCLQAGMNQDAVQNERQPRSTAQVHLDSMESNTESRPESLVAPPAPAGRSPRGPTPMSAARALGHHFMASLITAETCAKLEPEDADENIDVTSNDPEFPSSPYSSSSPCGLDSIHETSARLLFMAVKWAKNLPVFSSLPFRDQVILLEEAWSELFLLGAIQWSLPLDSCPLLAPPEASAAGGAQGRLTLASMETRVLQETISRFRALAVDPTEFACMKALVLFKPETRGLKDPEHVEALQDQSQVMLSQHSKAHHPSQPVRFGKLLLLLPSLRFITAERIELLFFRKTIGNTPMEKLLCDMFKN
NR2E3 ag-2: activates human photoreceptor nuclear receptor NR2E3; inhibition of corepressor binding, % at 4.78 µM; GST-NR2E3/biotin-RetCOR TR-FRET, 1536-well; Q9Y5X4; actives 0.12% (n = 320,000); AID 2300;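 active = percent inhibition above the cutoff of mean plus 3 SD of all tested compounds, set per screening campaign, cut at about 20% in these data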
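System: GST-tagged NR2E3 plus biotinylated RetCOR corepressor; Buffer or medium: pH 7.5 Tris-based buffer; Probe or stimulus: RetCOR corepressor, biotinylated, 7 nM; Doses: compound at 4.8 µM, single dose; Schedule: 5 h incubation at 4 °C; Technique: time-resolved FRET; Evaluation: percent inhibition of TR-FRET ratio; Replication: one well per compound, singlicate testing.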
PP5 inh: PP5 (human) phosphatase inhibition; actives 0.18% (n = 320,000); P53041; purified PP5c, OMFP substrate fluorescence; inhibition, % at 6.7 µM; AID 1987;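 active = inhibition above the campaign's mean inhibition across all tested compounds plus 3 SD, cut at about 9.5% in these data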
NR2E3 ag conf: NR2E3 agonism confirmed in two-hybrid assay; CHO-S mammalian two-hybrid NR2E3-NCOR, luciferase luminescence; shares compounds with NR2E3 ag-1; inhibition, % at 3.98 µM; actives 51% (n = 2,300); AID 624378;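 active = average inhibition above a cutoff equal to the mean inhibition of all tested compounds plus one SD, cut at about 70% in these data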
VP16 counter: counter-screen for NR2E3 agonists: GAL4-VP16 reporter inhibitors; shares compounds with NR2E3 ag-1; CHO-S GAL4-VP16 luciferase reporter, luminescence; inhibition, % at 3.98 µM; actives 29% (n = 2,300); AID 624379;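 active = mean inhibition above a cutoff equal to the average over all tested compounds plus one standard deviation, cut at about 70% in these data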;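 also: luciferase from a UAS reporter driven by GAL4-VP16 transactivation; higher means less reporter light so more repression of VP16 activity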
A number is an active result.

How did COc1ccc(Nc2nnc(C)c(=O)[nH]2)c(OC)c1 do in these assays?
PP1 inh: inactive; NR2E3 ag-1: inactive; NR2E3 ag-2: inactive; PP5 inh: inactive

How did Cc1ccccc1C(=O)Oc1cccc(Nc2ncnc3ccccc23)c1 do in these assays?
PP1 inh: inactive; NR2E3 ag-1: 72; NR2E3 ag-2: inactive; PP5 inh: inactive; NR2E3 ag conf: inactive; VP16 counter: inactive

How did O=S(=O)(c1cccc(NC(=S)N2CCN(c3ccc(F)cc3)CC2)c1)C(F)F do in these assays?
PP1 inh: inactive; NR2E3 ag-1: inactive; NR2E3 ag-2: inactive; PP5 inh: inactive

Results for C#CCOCC1CNC(=S)O1 (centres undefined) ?
NR2E3 ag-1: inactive

What do the screens show for `O=c1[nH]nnc2c1ncn2C1OC(CO)C(O)C1O` (centres undefined)?
NR2E3 ag-1: inactive; NR2E3 ag conf: inactive; VP16 counter: inactive

How did CN=C(Nc1ccc(C(=O)OC)s1)c1ccc(Cl)cc1 do in these assays?
PP1 inh: inactive; NR2E3 ag-1: inactive; NR2E3 ag-2: inactive; PP5 inh: inactive

What do the screens show for `CC1=Nc2ccccc2/C1=C/c1nc(-c2ccc(C)s2)oc1O`?
PP1 inh: inactive; NR2E3 ag-1: inactive; NR2E3 ag-2: inactive; PP5 inh: inactive

What do the screens show for `Cc1nc(C(F)(F)F)ccc1C(=O)N1CCC1(C)C(=O)NCc1ccc(Cl)cc1` (centres undefined)?
NR2E3 ag-1: inactive

What do the screens show for `CC(C)Cc1nnc(NC(=O)CCS(=O)(=O)c2ccc(Cl)cc2)s1`?
PP1 inh: inactive; NR2E3 ag-1: inactive; NR2E3 ag-2: inactive; PP5 inh: inactive

How did COC(=O)CCCCC1SCC2NC(=O)NC21 (centres undefined) do in these assays?
PP1 inh: inactive; NR2E3 ag-1: inactive; NR2E3 ag-2: inactive; PP5 inh: inactive

Results for CCOc1cc(C(=O)OCC(=O)N(C)c2ccccc2)cc(OCC)c1OCC ?
PP1 inh: inactive; NR2E3 ag-1: inactive; NR2E3 ag-2: inactive; PP5 inh: inactive

Results for COc1ccc(NC(=O)c2nnn(CC(=O)Nc3ccc4c(c3)OCO4)c2N)cc1OC ?
PP1 inh: inactive; NR2E3 ag-1: inactive; NR2E3 ag-2: inactive; PP5 inh: inactive

What do the screens show for `CCCCCCn1cc(CN2CC(N3CCN(CCO)CC3)CS2(=O)=O)nn1` (centres undefined)?
NR2E3 ag-1: inactive

Results for CC1C(=O)N(Cc2cn(CCC3OCCCO3)nn2)CCS(=O)(=O)N1Cc1ccc(-c2ccc(Cl)c(Cl)c2)cc1 (centres undefined) ?
NR2E3 ag-1: inactive; NR2E3 ag conf: 93; VP16 counter: 77

What do the screens show for `O=S(=O)(Nc1cccnc1)c1ccccc1`?
PP1 inh: inactive; NR2E3 ag-1: inactive; NR2E3 ag-2: inactive; PP5 inh: inactive

How did CSc1ccccc1OCc1cc(C(=O)NC(C)c2cnn(C)c2)no1 (centres undefined) do in these assays?
PP1 inh: inactive; NR2E3 ag-1: inactive; NR2E3 ag-2: inactive; PP5 inh: inactive

What do the screens show for `NC(=O)CC(NC(=O)Cc1ccc(Cl)cc1)c1ccc(NC2CC3CCC2C3)c([N+](=O)[O-])c1` (centres undefined)?
PP1 inh: inactive; NR2E3 ag-1: 98; NR2E3 ag-2: inactive; PP5 inh: inactive; NR2E3 ag conf: inactive; VP16 counter: inactive

What do the screens show for `CC1CCN(S(=O)(=O)c2ccc(Oc3ccc([N+](=O)[O-])cc3)cc2)CC1`?
PP1 inh: inactive; NR2E3 ag-1: 88.1; NR2E3 ag-2: inactive; PP5 inh: inactive; NR2E3 ag conf: 91.1; VP16 counter: 75.6

How did CC(C)CNc1ncnc2c1ncn2[C@H]1CN(Cc2ccc(-c3ccccc3)cc2)C[C@@H](CO)O1 do in these assays?
NR2E3 ag-1: inactive; NR2E3 ag conf: 88.7; VP16 counter: inactive

What do the screens show for `Cc1ccc(-n2nc3c(=O)n(C(C)C(=O)NCCC4=CCCCC4)nc(C)c3c2C)cc1` (centres undefined)?
PP1 inh: inactive; NR2E3 ag-1: inactive; NR2E3 ag-2: inactive; PP5 inh: inactive; NR2E3 ag conf: inactive; VP16 counter: inactive

What do the screens show for `O=C(NNc1ccnc2cc(Cl)ccc12)C1CCCCC1`?
PP1 inh: inactive; NR2E3 ag-1: inactive; NR2E3 ag-2: inactive; PP5 inh: inactive; NR2E3 ag conf: 97.3; VP16 counter: 86.5

How did OCC1OC(n2cnc3c(NCc4ccccc4O)ncnc32)C(O)C1O (centres undefined) do in these assays?
NR2E3 ag-1: 71.6; NR2E3 ag conf: inactive; VP16 counter: inactive

How did Cc1cc(/C=c2/sc3nc4ccccc4n3c2=O)c(C)n1-c1ccccn1 do in these assays?
PP1 inh: inactive; NR2E3 ag-1: 80; NR2E3 ag-2: inactive; PP5 inh: inactive; NR2E3 ag conf: 84; VP16 counter: 75

What do the screens show for `O=C(Nc1ccc2c(c1)OCCO2)C(c1ccnc2ccccc12)N1CCN(c2ccc(C(F)(F)F)cn2)CC1` (centres undefined)?
NR2E3 ag-1: inactive; NR2E3 ag conf: inactive; VP16 counter: inactive

How did C[C@H](CO)N1C[C@H](C)[C@@H](CN(C)Cc2ccc(C(=O)Nc3ccccc3N)cc2)Oc2c(NC(=O)C3CCCCC3)cccc2C1=O do in these assays?
NR2E3 ag-1: inactive

What do the screens show for `Cc1cccc(NC(=O)C(C)C(=O)c2ccccc2)c1` (centres undefined)?
NR2E3 ag-1: inactive

What do the screens show for `Cc1ccccc1S(=O)(=O)NC(=O)C1(C)CCN1C(=O)C1(c2ccccc2)CC1` (centres undefined)?
NR2E3 ag-1: inactive

Results for CC1(C(=O)Nc2ccccc2)CCN1C(=O)Cc1ccc(-c2ccccc2)cc1 (centres undefined) ?
NR2E3 ag-1: inactive; NR2E3 ag conf: inactive; VP16 counter: inactive

What do the screens show for `CCOC(=O)N1CCC(NC(=O)C2CCCN(Cc3nc(-c4cccc(Cl)c4)oc3C)C2)CC1` (centres undefined)?
PP1 inh: inactive; NR2E3 ag-1: 84.0; NR2E3 ag-2: inactive; PP5 inh: inactive; NR2E3 ag conf: 87.6; VP16 counter: inactive

How did CN(Cc1cccc2cnccc12)C(=O)c1cc(COc2ccc(F)cc2F)on1 do in these assays?
NR2E3 ag-1: 72.1; NR2E3 ag conf: inactive; VP16 counter: inactive

Results for COc1ccccc1N(Cc1ccccc1)S(=O)(=O)c1cccc(C(=O)Nc2ccc(C)cn2)c1 ?
PP1 inh: inactive; NR2E3 ag-1: inactive; NR2E3 ag-2: inactive; PP5 inh: inactive; NR2E3 ag conf: inactive; VP16 counter: inactive

What do the screens show for `CCCc1ccc(S(=O)(=O)N2CCN(C(=O)CN3C(=O)NC(C)(C4CC4)C3=O)CC2)cc1` (centres undefined)?
NR2E3 ag-1: inactive

How did CC1(C(=O)Nc2ccc(Cl)c(Cl)c2)CCN1C(=O)Cc1ccc(-c2ccccc2)cc1 (centres undefined) do in these assays?
NR2E3 ag-1: inactive; NR2E3 ag conf: 93; VP16 counter: 73

Results for CC(C)Nc1ncnc2c1ncn2[C@H]1CN(Cc2ccc(-c3ccccc3)cc2)C[C@@H](CO)O1 ?
NR2E3 ag-1: 72.8; NR2E3 ag conf: inactive; VP16 counter: inactive
